Test [1] is described as follows: Antitumor activity against human MOLM16 cells xenografted in […] mouse assessed as tumor regression at 25 or 50 mg/kg, iv administered 3 times per week for 3 weeks. The test is classed as functional. Background: A xenograft is tissue or cells of one species grown in another, often human tumour cells in immunodeficient mice.
Test [2] has as its system Mus musculus. Nature of the test: In vivo degradation of STAT3 in SCID mouse xenografted with MOLM-16 cells at 50 mg/kg, iv measured upto 72 hrs by Western blot analysis relative to control. It counts as functional. The procedure, abridged:
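SCID mice bearing subcutaneous Molm-16 tumors (3 × 10^6 cells in Matrigel; treated at ~150 mm3) given a single intravenous dose in 10% PEG400 + 90% PBS, or vehicle. Tumors harvested at time points. Lysates immunoblotted for total STAT3 and pSTAT3 Y705, compared with vehicle control.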

For test [3], the target named is T1, Signal transducer and activator of transcription 4 (Homo sapiens, UniProt Q14765).
T1 sequence (Q14765 whole entry): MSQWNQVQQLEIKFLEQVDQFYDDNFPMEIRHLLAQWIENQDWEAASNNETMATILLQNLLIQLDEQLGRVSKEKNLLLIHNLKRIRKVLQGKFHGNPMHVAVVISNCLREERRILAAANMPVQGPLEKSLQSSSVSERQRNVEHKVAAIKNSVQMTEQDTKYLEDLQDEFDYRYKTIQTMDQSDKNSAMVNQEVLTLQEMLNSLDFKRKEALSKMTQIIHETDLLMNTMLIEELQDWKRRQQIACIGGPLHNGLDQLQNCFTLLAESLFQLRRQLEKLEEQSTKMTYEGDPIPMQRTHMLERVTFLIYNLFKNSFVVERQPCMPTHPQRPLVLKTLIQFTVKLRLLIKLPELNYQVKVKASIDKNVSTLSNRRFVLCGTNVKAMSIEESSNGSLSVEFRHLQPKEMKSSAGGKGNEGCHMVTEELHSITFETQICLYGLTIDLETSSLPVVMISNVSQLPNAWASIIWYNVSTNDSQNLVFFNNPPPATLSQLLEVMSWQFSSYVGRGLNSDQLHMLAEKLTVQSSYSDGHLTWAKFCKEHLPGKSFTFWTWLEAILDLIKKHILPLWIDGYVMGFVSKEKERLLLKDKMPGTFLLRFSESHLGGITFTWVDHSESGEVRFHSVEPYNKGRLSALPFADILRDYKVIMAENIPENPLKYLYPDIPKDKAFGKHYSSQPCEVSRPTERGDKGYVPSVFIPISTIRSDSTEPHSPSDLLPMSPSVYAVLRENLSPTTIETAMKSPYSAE
Nature of the test: Binding affinity to recombinant human His/SUMO-tagged STAT4 (133 to 705 residues) expressed in Escherichia coli Rosetta (DE3) incubated for 1 hr by fluorescence polarization assay.

Test [4] concerns the target Protein cereblon/Signal transducer and activator of transcription 6 (Homo sapiens) (UniProt P42226+Q96SW2). Nature of the test: Protac activity at CRBN/STAT6 in human MOLM16 cells assessed as degradation of STAT6 at 0.01 to 10 uM incubated for 4 hrs by Western blot analysis. It counts as cell-based. In short, it runs like this:
(§1)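 Molm-16 cells treated 4 h with test compound at 0.01–10 μM, or control compounds at 10 μM. Lysates separated by SDS–PAGE, transferred to PVDF, blocked 1 h in 5% blocker/TBST, probed for each STAT protein, and detected by chemiluminescence.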
(A western blot detects proteins with antibodies after separation by electrophoresis.)

The species named for test [5] is Homo sapiens. The test can be described thus: Selectivity index, ratio of protac activity at CRBN/STAT2 in human SUDHL1 cells to protac activity at CRBN/STAT3 in human SUDHL1 cells. The test is classed as cell-based. The procedure, abridged: (§2)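 SU-DHL-1 cells treated 18 h with compound at 0.01–10 μM, or controls at 10 μM. Immunoblotting used SDS–PAGE, PVDF transfer, 1 h block in 5% blocker/TBST, primary and secondary antibodies and chemiluminescence. Levels of other STAT family members compared with STAT3 to express degradation selectivity.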

In test [6] the target is Protein cereblon/Signal transducer and activator of transcription 5B (Homo sapiens) (UniProt P51692+Q96SW2). The test can be described thus: Protac activity at CRBN/STAT5B in human SUDHL1 cells assessed as degradation of STAT5B at 0.01 to 10 uM incubated for 18 hrs by Western blot analysis. The test is classed as cell-based. The procedure, abridged: (§3)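 SU-DHL-1 cells treated 18 h with test compound at 0.01–10 μM, or control compounds at 10 μM. Lysates separated by SDS–PAGE, transferred to PVDF, blocked 1 h in 5% blocker/TBST, probed for each STAT protein, and detected by chemiluminescence.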
Protein cereblon/Signal transducer and activator of transcription 5B (Homo sapiens), sequence (P51692 whole entry, looked up): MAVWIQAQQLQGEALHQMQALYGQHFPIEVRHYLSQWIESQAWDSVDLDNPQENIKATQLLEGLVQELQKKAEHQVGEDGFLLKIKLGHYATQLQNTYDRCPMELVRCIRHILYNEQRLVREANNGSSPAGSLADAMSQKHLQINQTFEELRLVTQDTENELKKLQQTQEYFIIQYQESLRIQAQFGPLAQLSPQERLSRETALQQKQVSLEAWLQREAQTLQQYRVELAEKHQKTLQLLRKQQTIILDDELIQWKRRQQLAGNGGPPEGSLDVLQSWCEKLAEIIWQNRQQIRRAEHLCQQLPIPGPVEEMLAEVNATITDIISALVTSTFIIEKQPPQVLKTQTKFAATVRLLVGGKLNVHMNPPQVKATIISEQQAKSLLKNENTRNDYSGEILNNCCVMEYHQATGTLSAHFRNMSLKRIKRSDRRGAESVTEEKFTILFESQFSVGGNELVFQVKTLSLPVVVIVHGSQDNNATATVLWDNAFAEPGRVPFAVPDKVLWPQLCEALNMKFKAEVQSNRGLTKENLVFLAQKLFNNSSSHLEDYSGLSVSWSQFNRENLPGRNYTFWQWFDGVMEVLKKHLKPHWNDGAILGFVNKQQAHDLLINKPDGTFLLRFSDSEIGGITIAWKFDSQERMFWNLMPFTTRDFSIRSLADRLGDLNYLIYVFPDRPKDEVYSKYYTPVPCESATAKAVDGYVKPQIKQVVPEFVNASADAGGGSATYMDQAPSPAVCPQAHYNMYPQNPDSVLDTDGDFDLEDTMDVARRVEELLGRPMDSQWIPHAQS
Protein cereblon/Signal transducer and activator of transcription 5B (Homo sapiens), sequence (Q96SW2 whole entry, looked up): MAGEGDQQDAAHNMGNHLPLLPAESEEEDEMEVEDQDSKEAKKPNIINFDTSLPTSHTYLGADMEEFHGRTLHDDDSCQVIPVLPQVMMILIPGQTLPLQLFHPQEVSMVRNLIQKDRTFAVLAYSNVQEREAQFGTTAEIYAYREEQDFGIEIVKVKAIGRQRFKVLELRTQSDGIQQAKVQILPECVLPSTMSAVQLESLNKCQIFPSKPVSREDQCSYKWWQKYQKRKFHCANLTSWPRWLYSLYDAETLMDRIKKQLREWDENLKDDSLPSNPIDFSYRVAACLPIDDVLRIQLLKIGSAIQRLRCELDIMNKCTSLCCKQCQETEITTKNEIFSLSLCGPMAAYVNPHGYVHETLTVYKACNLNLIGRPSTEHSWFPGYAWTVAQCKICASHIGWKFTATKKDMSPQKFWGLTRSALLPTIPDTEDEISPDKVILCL

For test [7], the species on record is Homo sapiens. Nature of the test: Selectivity index, ratio of protac activity at CRBN/STAT6 in human SUDHL1 cells to protac activity at CRBN/STAT3 in human SUDHL1 cells. It counts as cell-based. The procedure, abridged:
as §2

The target of test [8] is Protein cereblon/Signal transducer and activator of transcription 2 (Homo sapiens) (UniProt Q96SW2+P52630). The test can be described thus: Protac activity at CRBN/STAT2 in human SUDHL1 cells assessed as degradation of STAT2 at 0.01 to 10 uM incubated for 18 hrs by Western blot analysis. It counts as cell-based. In short, it runs like this:
as §3

The target in test [9] is Protein cereblon/Signal transducer and activator of transcription 3 (Homo sapiens, UniProt P40763+Q96SW2). The test can be described thus: Protac activity at CRBN/STAT3 in human SUDHL1 cells assessed as degradation of STAT3 incubated for 16 hrs by Western blot analysis. The test is classed as cell-based.
Protein cereblon/Signal transducer and activator of transcription 3, sequence (P40763 whole entry): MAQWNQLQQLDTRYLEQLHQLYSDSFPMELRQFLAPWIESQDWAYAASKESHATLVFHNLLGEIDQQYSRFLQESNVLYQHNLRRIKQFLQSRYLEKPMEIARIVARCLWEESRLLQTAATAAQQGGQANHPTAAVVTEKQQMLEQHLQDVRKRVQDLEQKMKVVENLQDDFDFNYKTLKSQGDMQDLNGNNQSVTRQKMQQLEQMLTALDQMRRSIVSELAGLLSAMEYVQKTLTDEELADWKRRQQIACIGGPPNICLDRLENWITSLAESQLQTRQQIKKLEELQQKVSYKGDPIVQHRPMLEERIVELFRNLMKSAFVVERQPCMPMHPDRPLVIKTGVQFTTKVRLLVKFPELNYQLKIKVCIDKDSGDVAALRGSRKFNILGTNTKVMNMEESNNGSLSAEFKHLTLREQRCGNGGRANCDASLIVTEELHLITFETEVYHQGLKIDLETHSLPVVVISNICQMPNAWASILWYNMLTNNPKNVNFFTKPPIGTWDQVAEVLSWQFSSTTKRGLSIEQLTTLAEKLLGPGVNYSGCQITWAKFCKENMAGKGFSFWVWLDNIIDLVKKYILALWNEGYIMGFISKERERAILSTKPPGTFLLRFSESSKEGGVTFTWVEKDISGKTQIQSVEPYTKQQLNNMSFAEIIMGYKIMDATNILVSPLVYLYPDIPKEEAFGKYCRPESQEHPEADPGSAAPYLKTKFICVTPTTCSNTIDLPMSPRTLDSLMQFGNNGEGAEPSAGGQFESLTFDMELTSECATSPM
Protein cereblon/Signal transducer and activator of transcription 3, sequence (Q96SW2 whole entry): as the sequence (Q96SW2 whole entry, looked up) above
For test [10], the system named is Mus musculus. The test can be described thus: In vivo degradation of STAT3 in CD1 mouse at 25 mg/kg, iv measured upto 48 hrs by Western blot analysis. It counts as functional, organism-based. The procedure, abridged: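 Female CD-1 mice given a single intravenous dose in 10% PEG400 + 90% PBS, or vehicle. Euthanized at set time points. Spleen harvested and lysates immunoblotted for STAT3.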

Test [11] deals with Protein cereblon/Signal transducer and activator of transcription 4 (Homo sapiens) (UniProt Q96SW2+Q14765). The test can be described thus: Protac activity at CRBN/STAT4 in human MOLM16 cells assessed as degradation of STAT4 at 0.01 to 10 uM incubated for 4 hrs by Western blot analysis. It counts as cell-based. In short, it runs like this:
as §1

For test [12], the species on record is Homo sapiens. Nature of the test: Selectivity index, ratio of protac activity at CRBN/STAT4 in human MOLM16 cells to protac activity at CRBN/STAT3 in human MOLM16 cells. The test is classed as cell-based. In short, it runs like this:
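Molm-16 cells treated 4 h with compound at 0.01–10 μM, or controls at 10 μM. Western blot of lysates: SDS–PAGE, PVDF, 1 h block in 5% blocker/TBST, primary and secondary antibodies, chemiluminescent detection. STAT1, -2, -4, -5A/B and -6 levels read against STAT3 to give degradation selectivity.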

The source made the active and inactive calls. No cut-off for these calls is given here. A value given as a limit tells only on which side of the number the result lay.

Protein cereblon/Signal transducer and activator of transcription 6 (Homo sapiens), sequence (P42226 2-847 limits assumed): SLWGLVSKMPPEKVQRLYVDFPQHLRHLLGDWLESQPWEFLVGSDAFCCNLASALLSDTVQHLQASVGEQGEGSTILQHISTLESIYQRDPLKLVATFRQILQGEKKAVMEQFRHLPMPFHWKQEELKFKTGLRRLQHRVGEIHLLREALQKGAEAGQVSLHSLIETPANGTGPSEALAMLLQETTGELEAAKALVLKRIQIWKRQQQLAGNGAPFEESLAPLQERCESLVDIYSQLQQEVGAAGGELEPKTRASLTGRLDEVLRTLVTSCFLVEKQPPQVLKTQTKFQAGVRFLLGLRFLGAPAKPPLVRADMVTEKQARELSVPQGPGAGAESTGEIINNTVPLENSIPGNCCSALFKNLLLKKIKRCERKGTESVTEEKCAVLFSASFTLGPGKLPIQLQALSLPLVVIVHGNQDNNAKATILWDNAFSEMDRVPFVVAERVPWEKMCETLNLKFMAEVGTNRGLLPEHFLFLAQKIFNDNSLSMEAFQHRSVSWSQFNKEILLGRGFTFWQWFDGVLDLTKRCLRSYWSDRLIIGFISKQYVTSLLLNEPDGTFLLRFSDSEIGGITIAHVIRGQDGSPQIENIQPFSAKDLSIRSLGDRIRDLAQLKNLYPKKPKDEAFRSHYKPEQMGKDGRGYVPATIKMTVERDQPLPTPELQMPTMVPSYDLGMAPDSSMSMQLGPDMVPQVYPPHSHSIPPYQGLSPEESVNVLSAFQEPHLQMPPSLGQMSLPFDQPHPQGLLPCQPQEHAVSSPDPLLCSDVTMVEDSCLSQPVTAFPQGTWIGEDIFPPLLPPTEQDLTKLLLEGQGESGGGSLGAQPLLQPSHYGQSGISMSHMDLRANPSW
Protein cereblon/Signal transducer and activator of transcription 6 (Homo sapiens), sequence (Q96SW2 whole entry partner): as the sequence (Q96SW2 whole entry, looked up) above
Protein cereblon/Signal transducer and activator of transcription 2 (Homo sapiens), sequence (P52630 whole entry, looked up): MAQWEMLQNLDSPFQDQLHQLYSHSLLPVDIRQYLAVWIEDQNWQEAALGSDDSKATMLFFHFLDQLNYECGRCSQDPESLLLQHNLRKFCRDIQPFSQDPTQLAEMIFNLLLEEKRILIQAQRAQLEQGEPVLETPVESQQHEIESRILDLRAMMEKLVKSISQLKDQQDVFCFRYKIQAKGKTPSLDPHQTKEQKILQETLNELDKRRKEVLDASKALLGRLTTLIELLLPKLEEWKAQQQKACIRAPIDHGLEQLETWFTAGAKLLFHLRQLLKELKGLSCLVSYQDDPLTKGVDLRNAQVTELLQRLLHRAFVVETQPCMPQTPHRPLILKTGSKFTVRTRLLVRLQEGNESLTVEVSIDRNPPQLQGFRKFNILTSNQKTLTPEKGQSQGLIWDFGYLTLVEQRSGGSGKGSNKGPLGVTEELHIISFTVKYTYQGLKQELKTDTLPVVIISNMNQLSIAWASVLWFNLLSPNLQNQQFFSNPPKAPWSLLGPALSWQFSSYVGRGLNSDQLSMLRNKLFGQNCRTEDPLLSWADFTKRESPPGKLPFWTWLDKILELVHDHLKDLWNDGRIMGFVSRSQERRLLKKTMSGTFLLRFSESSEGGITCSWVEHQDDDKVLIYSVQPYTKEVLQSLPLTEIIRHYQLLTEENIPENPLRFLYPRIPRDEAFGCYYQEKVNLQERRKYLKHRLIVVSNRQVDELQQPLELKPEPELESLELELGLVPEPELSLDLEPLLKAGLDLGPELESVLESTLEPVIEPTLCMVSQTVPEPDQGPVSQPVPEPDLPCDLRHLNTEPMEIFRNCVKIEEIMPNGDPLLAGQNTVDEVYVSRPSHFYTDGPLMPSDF
Protein cereblon/Signal transducer and activator of transcription 2 (Homo sapiens), sequence (Q96SW2 whole entry, looked up): as the sequence (Q96SW2 whole entry, looked up) above
Protein cereblon/Signal transducer and activator of transcription 4 (Homo sapiens), sequence (Q96SW2 whole entry, looked up, one chain of several): as the sequence (Q96SW2 whole entry, looked up) above

The term Kd denotes the free concentration of one partner at which half of the binding sites on the other are occupied at equilibrium, for simple one-to-one binding. A word on the DC50: it is the midpoint of the concentration-degradation curve. Take `NC(=O)CC[C@H](NC(=O)[C@@H]1CC[C@@H]2CCN(C(=O)CCCCCC#Cc3cccc4c3CN(C3CCC(=O)NC3=O)C4=O)C[C@H](NC(=O)c3cc4cc(C(F)(F)P(=O)(O)O)ccc4[nH]3)C(=O)N21)C(=O)NC(c1ccccc1)c1ccccc1` (some centres not stated): the Activity is on record as 100% in [1] and over 95% in the test with Mus musculus [2]. The Kd in test [3] stood at 1000 nM. Moreover, the outcome in test [4], in test [6], in test [8] and in test [11] was inactive. Further, the Ratio in the test listed under Homo sapiens [5], in the test filed under Homo sapiens [7] and in the test listed under Homo sapiens [12] was over 100 each time. Besides, the DC50 in [9] amounted to 28 nM. Besides, in the test with Mus musculus [10], the outcome was Active.

These data come from ChEMBL document CHEMBL4354826, “Structure-Based Discovery of SD-36 as a Potent, Selective, and Efficacious PROTAC Degrader of STAT3 Protein” (J Med Chem, 2019).
